From ChEMBL document CHEMBL3526018, “Metabolites of PPI-2458, a selective, irreversible inhibitor of methionine aminopeptidase-2: structure determination and in vivo activity” (Drug Metab Dispos, 2013) come the findings set out here.

Calls of active or inactive are those of the source. The rule behind the calls is not given here.

Data set [1] has as its system CYP3A4 (Homo sapiens). Put plainly: Activity of human recombinant CYP3A4 assessed as ((3R,4S,5S,6R)-4-((2R,3R)-3-((E)-4-hydroxy-3-methylbut-2-en-1-yl)-2-methyloxiran-2-yl)-5-methoxy-1-oxaspiro[2.5]octan-6-yl((R)-1-amino-3-methyl-1-oxobutan-2-yl)carbamate) formation per pmol of enzyme.
The nature of data set [2]: Half life in non-Hodgkin lymphoma patient at 15 mg, po alternate days for 21 days. It counts as ADME, organism-based. The following applies: human, in vivo. Put shortly: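 Oral PPI-2458 given every other day to lymphoma patients. Plasma sampled pre-dose and at 15 min, 30 min, 1, 2, 3, 4, 6, 8, 24 and 48 h after the first dose. Parent and metabolites were measured by LC-MS/MS after protein precipitation, evaporation and reconstitution. CL/F was computed only for parent and summed analytes. For metabolites, t1/2 is an apparent first-phase value.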

Data set [3] relates to Rattus norvegicus. The data set is described as follows: Inhibition of MetAP2 level in Sprague-Dawley rat thymus assessed as free enzyme level at 3 mg/kg, po by ELISA. It counts as functional, organism-based. Also on record: dose 3 mg/kg. Put shortly: (§1)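 Male Sprague-Dawley rats (200-225 g, n=3 per group) were dosed once IV at 0.3 mg/kg or PO at 0.3 or 3.0 mg/kg, in 11% HPCD in water. Blood, liver, lung, thymus and pooled non-mesenteric lymph nodes were taken at ~24 h and lysed or homogenized with NP-40. Free MetAP2 was measured by ELISA and expressed as % of vehicle.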

Data set [4] relates to CYP3A5 (Homo sapiens). Put plainly: Activity of human recombinant CYP3A5 assessed as ((3R,4S,5S,6R)-4-((2R,3R)-3-(((S)-3,3-dimethyloxiran-2-yl)methyl)-2-methyloxiran-2-yl)-5-methoxy-1-oxaspiro[2.5]octan-6-yl ((R)-1-amino-3-methyl-1-oxobutan-2-yl)carbamate) formation per pmol of enzyme.
The next data set relates to Liver. Put plainly: Metabolic stability in mouse liver microsomes assessed as retention time of ((3R,4S,5S,6R)-4-((2R,3R)-3-(((S)-3,3-dimethyloxiran-2-yl)methyl)-2-methyloxiran-2-yl)-5-methoxy-1-oxaspiro[2.5]octan-6-yl ((R)-1-amino-3-methyl-1-oxobutan-2-yl)carbamate) at 5 mM by LC/MS analysis. It counts as ADME. The following applies: 5000 µM. The essentials: (§2)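 Liver microsomes (pooled male/female) in 100 mM KPO4 pH 7.4 with PPI-2458 (5 mM stock), pre-incubated 5 min at 37°C, then 10 mM NADPH added; 20 min at 37°C with shaking. Time-zero and no-NADPH controls. Quenched with CH3CN; supernatant dried and redissolved in water. Analysed by LC-MS, ESI+ full scan 300–800 amu, C18 column, 10→50% B gradient.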

Data set [5] in a line: Metabolic stability in monkey liver microsomes assessed as retention time of ((3R,4S,5S,6R)-4-((2R,3R)-3-(((R)-3,3-dimethyloxiran-2-yl)methyl)-2-methyloxiran-2-yl)-5-methoxy-1-oxaspiro[2.5]octan-6-yl ((R)-1-amino-3-methyl-1-oxobutan-2-yl)carbamate) at 5 mM by LC/MS analysis. The following applies: rhesus monkey, 5000 µM. It counts as ADME, Macaca mulatta. The essentials:
as §2

For data set [6], the system named is Liver microsome. The data set is described as follows: Metabolic stability in rat liver microsomes assessed as retention time of ((3R,4S,5S,6R)-4-((2R,3R)-3-(((S)-3,3-dimethyloxiran-2-yl)methyl)-2-methyloxiran-2-yl)-5-methoxy-1-oxaspiro[2.5]octan-6-yl ((R)-1-amino-3-methyl-1-oxobutan-2-yl)carbamate) at 5 mM by LC/MS analysis. The following applies: 5000 µM. It counts as ADME. The essentials: as §2

In data set [7] the target is Methionine aminopeptidase 2 (Homo sapiens) (UniProt P50579). The data set is described as follows: Inhibition of human MetAP2 assessed as remaining enzyme activity after 1 hr. Put shortly: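 The hMetAP2 assay follows the fraction of active enzyme remaining during an 8 h incubation with inhibitor, relative to an enzyme-only control.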
Data set [8] has as its system CYP3A5 (Homo sapiens). Put plainly: Ratio of Vmax to Km for human recombinant CYP3A5 assessed as ((3R,4S,5S,6R)-4-((2R,3R)-3-((E)-4-hydroxy-3-methylbut-2-en-1-yl)-2-methyloxiran-2-yl)-5-methoxy-1-oxaspiro[2.5]octan-6-yl((R)-1-amino-3-methyl-1-oxobutan-2-yl)carbamate) formation. The following applies: recombinant enzyme.
Data set [9] relates to CYP3A4 (Homo sapiens). Put plainly: Activity of human recombinant CYP3A4 assessed as ((3R,4S,5S,6R)-4-((2R,3R)-3-(((S)-3,3-dimethyloxiran-2-yl)methyl)-2-methyloxiran-2-yl)-5-methoxy-1-oxaspiro[2.5]octan-6-yl ((R)-1-amino-3-methyl-1-oxobutan-2-yl)carbamate) formation. The following applies: recombinant enzyme.
The nature of data set [10]: Oral steady-state volume of distribution in non-Hodgkin lymphoma patient at 15 mg, po alternate days for 21 days. It counts as ADME, organism-based. Particulars: human, in vivo, read-out: Vss/F. Put shortly:
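Non-Hodgkin lymphoma patients given oral capsules every other day for 21 days. Plasma sampled predose and at 15, 30 min and 1, 2, 3, 4, 6, 8, 24, 48 h after the first dose. Protein precipitated, extract reconstituted, parent and metabolites quantified by validated LC-MS/MS. CL/F and Vss/F derived from the administered dose.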

Data set [11] can be described thus: Metabolic stability in monkey liver microsomes assessed as retention time of ((3R,4S,5S,6R)-4-((2R,3R)-3-(((S)-3,3-dimethyloxiran-2-yl)methyl)-2-methyloxiran-2-yl)-5-methoxy-1-oxaspiro[2.5]octan-6-yl ((R)-1-amino-3-methyl-1-oxobutan-2-yl)carbamate) at 5 mM by LC/MS analysis. The following applies: rhesus monkey, 5000 µM. It counts as ADME, Macaca mulatta. Put shortly:
as §2

The test system of data set [12] is Liver microsome. The data set is described as follows: Metabolic stability in human liver microsomes assessed as retention time of ((3R,4S,5S,6R)-4-((2R,3R)-3-(((R)-3,3-dimethyloxiran-2-yl)methyl)-2-methyloxiran-2-yl)-5-methoxy-1-oxaspiro[2.5]octan-6-yl ((R)-1-amino-3-methyl-1-oxobutan-2-yl)carbamate) at 5 mM by LC/MS analysis. It counts as ADME. Particulars: 5000 µM.

Data set [13] deals with CYP3A5 (Homo sapiens). Put plainly: Activity of human recombinant CYP3A5 assessed as ((3R,4S,5S,6R)-4-((2R,3R)-3-((E)-4-hydroxy-3-methylbut-2-en-1-yl)-2-methyloxiran-2-yl)-5-methoxy-1-oxaspiro[2.5]octan-6-yl((R)-1-amino-3-methyl-1-oxobutan-2-yl)carbamate) formation. Particulars: recombinant enzyme.
The subject of data set [14] is Rattus norvegicus. The data set is described as follows: Inhibition of MetAP2 level in Sprague-Dawley rat liver assessed as free enzyme level at 0.3 mg/kg, iv by ELISA. It counts as functional, organism-based. Details: dose 0.3 mg/kg. Put shortly:
as §1

Data set [15] concerns Rattus norvegicus. The data set is described as follows: Inhibition of MetAP2 level in Sprague-Dawley rat lymph nodes assessed as free enzyme level at 0.3 mg/kg, po by ELISA. Details: dose 0.3 mg/kg. It counts as functional, organism-based. The essentials: as §1
A short description of data set [16]: Metabolic stability in monkey liver microsomes assessed as retention time of ((3R,4S,5S,6R)-4-((2R,3R)-3-((E)-4-hydroxy-3-methylbut-2-en-1-yl)-2-methyloxiran-2-yl)-5-methoxy-1-oxaspiro[2.5]octan-6-yl((R)-1-amino-3-methyl-1-oxobutan-2-yl)carbamate) at 5 mM by LC/MS analysis. It counts as ADME, Macaca mulatta. The following applies: rhesus monkey, 5000 µM. Put shortly: as §2

In another data set the target is Cytochrome P450 3A4 (Homo sapiens, UniProt P08684). The data set is described as follows: Inhibition of CYP3A4 activity in human liver microsomes using nifedipine as a substrate by LC/MS analysis. It counts as ADME.
Cytochrome P450 3A4, sequence (P08684 whole entry): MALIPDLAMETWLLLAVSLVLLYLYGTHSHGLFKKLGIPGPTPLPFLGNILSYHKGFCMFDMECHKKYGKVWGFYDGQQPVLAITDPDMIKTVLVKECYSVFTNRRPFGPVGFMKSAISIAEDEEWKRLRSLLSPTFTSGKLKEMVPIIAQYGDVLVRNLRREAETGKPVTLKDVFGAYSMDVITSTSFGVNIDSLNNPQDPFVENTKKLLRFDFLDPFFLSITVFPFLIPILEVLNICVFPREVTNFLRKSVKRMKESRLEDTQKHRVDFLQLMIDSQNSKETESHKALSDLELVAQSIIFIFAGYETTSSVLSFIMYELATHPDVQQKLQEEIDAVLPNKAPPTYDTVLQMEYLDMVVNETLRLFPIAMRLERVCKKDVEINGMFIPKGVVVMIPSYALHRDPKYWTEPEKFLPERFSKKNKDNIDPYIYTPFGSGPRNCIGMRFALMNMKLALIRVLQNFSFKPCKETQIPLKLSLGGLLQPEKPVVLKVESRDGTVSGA

Methionine aminopeptidase 2 (Homo sapiens), sequence (P50579 2-478 limits assumed): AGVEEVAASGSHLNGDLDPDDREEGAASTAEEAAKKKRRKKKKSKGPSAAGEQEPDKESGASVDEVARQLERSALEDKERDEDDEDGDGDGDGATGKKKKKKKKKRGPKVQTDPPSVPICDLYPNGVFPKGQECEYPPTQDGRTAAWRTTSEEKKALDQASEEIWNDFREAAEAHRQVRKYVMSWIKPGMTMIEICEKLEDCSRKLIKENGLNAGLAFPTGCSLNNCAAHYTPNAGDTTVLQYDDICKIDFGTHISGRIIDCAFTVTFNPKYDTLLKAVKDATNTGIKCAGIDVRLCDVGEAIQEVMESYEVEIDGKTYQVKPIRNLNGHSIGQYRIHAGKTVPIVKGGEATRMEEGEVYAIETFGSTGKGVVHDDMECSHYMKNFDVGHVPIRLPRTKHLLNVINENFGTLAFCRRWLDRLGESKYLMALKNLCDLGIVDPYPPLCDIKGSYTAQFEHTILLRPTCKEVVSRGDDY

Regarding `CO[C@@H]1[C@H](OC(=O)N[C@@H](C(N)=O)C(C)C)CC[C@]2(CO2)[C@H]1[C@@]1(C)O[C@@H]1CC=C(C)C` [PPI-2458], the Vmax with CYP3A4 (Homo sapiens) [1] was determined as 1.41 pmol/min; in the data set on CYP3A5 (Homo sapiens) [4], 1.42 pmol/min. The half-life in data set [2] was 1.6 h. Further, the inhibition entry with Rattus norvegicus [3], in the data set with Rattus norvegicus [14] and with Rattus norvegicus [15] was “Active” each time. Further, the Drug metabolism entry (with Liver; in data set [5]; in the data set with Liver microsome [6]; in data set [11]; in the data set with Liver microsome [12]; in [16]) was “metabolite_detected” each time. For the same compound, in data set [7], the Activity was 12%. In addition, the Vmax/Km in the data set on CYP3A5 (Homo sapiens) [8] amounted to 0.031 µL/min. Also, the Km was determined as 15 µM with CYP3A4 (Homo sapiens) [9] and 26 µM in the data set with CYP3A5 (Homo sapiens) [13]. Besides, the Vd/F in [10] is 415 L. The compound further showed a Ki at Cytochrome P450 3A4 of 403 µM.
